Experimental data: ChEMBL document CHEMBL3779892, “Increasing the binding affinity of VEGFR-2 inhibitors by extending their hydrophobic interaction with the active site: Design, synthesis and biological evaluation of 1-substituted-4-(4-methoxybenzyl)phthalazine derivatives” (Eur J Med Chem, 2016)

How the values were obtained:
MDA-MB-468 = experiment: Growth inhibition of human MDA-MB-468 cells at 10 uM after 48 hrs by sulforhodamine B assay; type: functional; conditions: MDA-MB-468, 48 h, read-out: GI
Outline: (§1)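 Run at NCI on the 60-line panel. Cells grown in RPMI 1640 with 5% FBS and 2 mM L-glutamine, plated at 5000–40,000 cells/well by doubling time, and held 24 h at 37 °C before dosing. Drug (DMSO stock) given at a single final 10 µM in triplicate wells for 48 h. Adherent cells fixed with cold TCA (10% final), suspension cells with 16% TCA. SRB stain read at 515 nm. Percent growth from Tz, C and Ti.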

serum albumin = serum albumin (Bos taurus, UniProt P02769); experiment: Binding affinity to bovine serum albumin at pH 7.4 at 25 degC by equilibrium dialysis method; type: ADME; conditions: cattle, read-out: PB (converted)
[1] = Growth inhibition of human MOLT4 cells at 10 uM after 48 hrs by sulforhodamine B assay; type: functional; conditions: MOLT-4, 48 h, read-out: GI; outline: as §1
[2] = Growth inhibition of human RPMI8226 cells at 10 uM after 48 hrs by sulforhodamine B assay; type: functional; conditions: RPMI-8226, 48 h, read-out: GI; outline: as §1
SR = experiment: Growth inhibition of human SR cells at 10 uM after 48 hrs by sulforhodamine B assay; type: functional; conditions: read-out: GI
Outline: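 NCI-60 screen. Cells were grown in RPMI 1640 with 5% FBS and 2 mM L-glutamine, plated at 5000–40,000 cells/well and held 24 h at 37 °C, 5% CO2. Single 10 µM final dose from DMSO stock, triplicate wells, 48 h. Settled cells were fixed with 80% TCA (16% final) and stained with 0.4% SRB. Dye was solubilized in 10 mM Tris and read at 515 nm. Growth was calculated against time-zero and untreated wells.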

[3] = Growth inhibition of human HCC2998 cells at 10 uM after 48 hrs by sulforhodamine B assay; type: functional; conditions: HCC 2998, 48 h, read-out: GI; outline: as §1
[4] = Growth inhibition of human HCT116 cells at 10 uM after 48 hrs by sulforhodamine B assay; type: functional; conditions: HCT-116, 48 h, read-out: GI; outline: as §1
KM12 = experiment: Growth inhibition of human KM12 cells at 10 uM after 48 hrs by sulforhodamine B assay; type: functional; conditions: KM12, 48 h, read-out: GI; outline: as §1
[5] = Growth inhibition of human SW620 cells at 10 uM after 48 hrs by sulforhodamine B assay; type: functional; conditions: SW-620, 48 h, read-out: GI
Outline: (§2)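 NCI-60 panel, adherent cells grown in RPMI 1640 with 5% FBS and 2 mM L-glutamine, plated at 5000–40,000 cells/well and preincubated 24 h at 37 °C, 5% CO2. 10 µM final compound from DMSO stock, triplicate wells, 48 h. Fixed with cold TCA (10% final, 60 min, 4 °C) and stained with 0.4% SRB. Absorbance read at 515 nm; growth calculated against time-zero and control wells.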

[6] = Growth inhibition of human SNB75 cells at 10 uM after 48 hrs by sulforhodamine B assay; type: functional; conditions: SNB-75, 48 h, read-out: GI; outline: as §1
MDA-MB-435 = experiment: Growth inhibition of human MDA-MB-435 cells at 10 uM after 48 hrs by sulforhodamine B assay; type: functional; conditions: MDA-MB-435, 48 h, read-out: GI; outline: as §1
SK-MEL-5 = experiment: Growth inhibition of human SK-MEL-5 cells at 10 uM after 48 hrs by sulforhodamine B assay; type: functional; conditions: SK-MEL-5, 48 h, read-out: GI; outline: as §1
[7] = Growth inhibition of human UACC257 cells at 10 uM after 48 hrs by sulforhodamine B assay; type: functional; conditions: UACC-257, 48 h, read-out: GI; outline: as §2
[8] = Growth inhibition of human OVCAR3 cells at 10 uM after 48 hrs by sulforhodamine B assay; type: functional; conditions: OVCAR-3, 48 h, read-out: GI; outline: as §1
786-0 = experiment: Growth inhibition of human 786-0 cells at 10 uM after 48 hrs by sulforhodamine B assay; type: functional; conditions: 786-0, 48 h, read-out: GI; outline: as §1
A498 = experiment: Growth inhibition of human A498 cells at 10 uM after 48 hrs by sulforhodamine B assay; type: functional; conditions: A498, 48 h, read-out: GI; outline: as §1
SN12C = experiment: Growth inhibition of human SN12C cells at 10 uM after 48 hrs by sulforhodamine B assay; type: functional; conditions: read-out: GI; outline: as §1
[9] = Growth inhibition of human TK10 cells at 10 uM after 48 hrs by sulforhodamine B assay; type: functional; conditions: TK-10, 48 h, read-out: GI; outline: as §2
[10] = Growth inhibition of human PC3 cells at 10 uM after 48 hrs by sulforhodamine B assay; type: functional; conditions: PC-3, 48 h, read-out: GI; outline: as §1
[11] = Growth inhibition of human DU145 cells at 10 uM after 48 hrs by sulforhodamine B assay; type: functional; conditions: DU-145, 48 h, read-out: GI; outline: as §1
[12] = Growth inhibition of human Hs 578T cells at 10 uM after 48 hrs by sulforhodamine B assay; type: functional; conditions: read-out: GI; outline: as §1

serum albumin, sequence (P02769 whole entry): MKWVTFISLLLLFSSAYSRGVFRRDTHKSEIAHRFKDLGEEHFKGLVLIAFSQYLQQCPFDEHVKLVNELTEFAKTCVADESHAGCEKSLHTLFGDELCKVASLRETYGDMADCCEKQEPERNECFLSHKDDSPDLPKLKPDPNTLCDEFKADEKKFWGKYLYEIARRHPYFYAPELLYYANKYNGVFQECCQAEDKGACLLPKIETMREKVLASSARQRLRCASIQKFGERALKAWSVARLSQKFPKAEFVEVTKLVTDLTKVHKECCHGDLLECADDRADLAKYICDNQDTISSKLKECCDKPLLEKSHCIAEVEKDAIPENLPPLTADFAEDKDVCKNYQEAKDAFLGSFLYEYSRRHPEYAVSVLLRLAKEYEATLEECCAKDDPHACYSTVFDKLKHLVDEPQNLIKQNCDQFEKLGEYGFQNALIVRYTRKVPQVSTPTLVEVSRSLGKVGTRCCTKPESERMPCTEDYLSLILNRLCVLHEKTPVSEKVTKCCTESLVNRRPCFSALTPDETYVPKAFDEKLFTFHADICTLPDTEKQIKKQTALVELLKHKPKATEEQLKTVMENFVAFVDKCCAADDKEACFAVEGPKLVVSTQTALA

Compound `COc1ccc(Cc2nnc(Nc3ccc(NC(=O)Nc4ccc(OC)cc4)cc3)c3ccccc23)cc1` has an inhibition of growth at 10 µM (MDA-MB-468) of under 30%, a fraction unbound (serum albumin) of 0.921 and an inhibition of growth at 10 µM [1] of 47%. It also gave an inhibition of growth at 10 µM [2] of 91%, an inhibition of growth at 10 µM (SR) of 39% and an inhibition of growth at 10 µM [3] of under 30%. The inhibition of growth at 10 µM [4] was 34%, the inhibition of growth at 10 µM (KM12) was 39% and the inhibition of growth at 10 µM [5] was under 30%. It also gave an inhibition of growth at 10 µM [6] of 50%, an inhibition of growth at 10 µM (MDA-MB-435) of under 30% and an inhibition of growth at 10 µM (SK-MEL-5) of under 30%. It also gave an inhibition of growth at 10 µM [7] of under 30%, an inhibition of growth at 10 µM [8] of under 30% and an inhibition of growth at 10 µM (786-0) of 63%. For the same compound, the inhibition of growth at 10 µM (A498) was under 30%, the inhibition of growth at 10 µM (SN12C) was under 30% and the inhibition of growth at 10 µM [9] was under 30%. It also gave an inhibition of growth at 10 µM [10] of 30%, an inhibition of growth at 10 µM [11] of under 30% and an inhibition of growth at 10 µM [12] of 96%.
`COc1ccc(Cc2nnc(Nc3ccc(NC(=O)Nc4cccc(OC)c4)cc3)c3ccccc23)cc1` showed an inhibition of growth at 10 µM (MDA-MB-468) of under 30%, an inhibition of growth at 10 µM [1] of under 30% and an inhibition of growth at 10 µM [2] of 43%. The inhibition of growth at 10 µM (SR) was under 30%, the inhibition of growth at 10 µM [3] was under 30% and the inhibition of growth at 10 µM [4] was under 30%. It also gave an inhibition of growth at 10 µM (KM12) of under 30%, an inhibition of growth at 10 µM [5] of under 30% and an inhibition of growth at 10 µM [6] of under 30%. For the same compound, the inhibition of growth at 10 µM (MDA-MB-435) was under 30%, the inhibition of growth at 10 µM (SK-MEL-5) was under 30% and the inhibition of growth at 10 µM [7] was under 30%. The inhibition of growth at 10 µM [8] was under 30%, the inhibition of growth at 10 µM (786-0) was 42% and the inhibition of growth at 10 µM (A498) was under 30%. The inhibition of growth at 10 µM (SN12C) was under 30%, the inhibition of growth at 10 µM [9] was under 30% and the inhibition of growth at 10 µM [10] was under 30%. The inhibition of growth at 10 µM [11] was under 30% and the inhibition of growth at 10 µM [12] was 50%.
With `COc1ccc(Cc2nnc(Nc3ccc(NC(=O)Nc4ccc(Cl)c(C(F)(F)F)c4)cc3)c3ccccc23)cc1` the inhibition of growth at 10 µM (MDA-MB-468) was 37%, the inhibition of growth at 10 µM [1] was 50% and the inhibition of growth at 10 µM [2] was 66%. For the same compound, the inhibition of growth at 10 µM (SR) was 40%, the inhibition of growth at 10 µM [3] was under 30% and the inhibition of growth at 10 µM [4] was 53%. It also gave an inhibition of growth at 10 µM (KM12) of 51%, an inhibition of growth at 10 µM [5] of under 30% and an inhibition of growth at 10 µM [6] of 50%. For the same compound, the inhibition of growth at 10 µM (MDA-MB-435) was 35%, the inhibition of growth at 10 µM (SK-MEL-5) was 36% and the inhibition of growth at 10 µM [7] was under 30%. For the same compound, the inhibition of growth at 10 µM [8] was 78%, the inhibition of growth at 10 µM (786-0) was 62% and the inhibition of growth at 10 µM (A498) was under 30%. For the same compound, the inhibition of growth at 10 µM (SN12C) was under 30%, the inhibition of growth at 10 µM [9] was under 30% and the inhibition of growth at 10 µM [10] was 45%. For the same compound, the inhibition of growth at 10 µM [11] was under 30% and the inhibition of growth at 10 µM [12] was 48%.
